Assay [1] relates to Vero. Nature of the assay: In vitro antiviral activity against herpes simplex virus type 2 virus was evaluated. Type of assay: functional. The settings on record: Chlorocebus sabaeus, read-out: ED50 (the source's name).
Assay [2] concerns Vero. In words: In vitro antiviral activity against measles virus was evaluated. Type of assay: functional. The following applies: Chlorocebus sabaeus, read-out: ED50 (the source's name).
Assay [3] concerns Vero. In words: Toxicity level was reported. Type of assay: functional, Chlorocebus sabaeus.
The test system of assay [4] is Vero. Nature of the assay: In vitro antiviral activity against Parainfluenza type 3 was evaluated. The assay is classed as functional. The settings on record: Chlorocebus sabaeus, read-out: ED50 (the source's name).
In assay [5] the test system is Vero. In words: In vitro antiviral activity against vaccinia virus was evaluated. Type of assay: functional. The settings on record: Chlorocebus sabaeus, read-out: ED50 (the source's name).
The subject of assay [6] is Vero. Nature of the assay: Toxicity level was reported; none. Type of assay: functional, cell-based. The following applies: Chlorocebus sabaeus.
The test system of assay [7] is P388. In words: In vitro inhibitory dose against P388 cells was evaluated. The assay is classed as functional. The settings on record: Mus musculus, read-out: ID50 (the source's name). The method in brief: (§1)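 Murine leukemia L1210 or lymphoid neoplasm P388 cells were grown in RPMI 1640 with 10% fetal bovine serum and 20 mM Hepes. Cells at 1 × 10⁵ cells/mL received filter-sterilized compound dissolved in growth medium, in duplicate at log concentrations from 1×10⁻⁷ to 1×10⁻⁴ M. After 48 h at 37 °C, cells were counted on a Coulter counter. Growth was expressed as percent of untreated control, and ID₅₀ was taken as the concentration giving 50% growth inhibition.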

In assay [8] the test system is L1210. Nature of the assay: In vitro inhibitory dose against L1210 leukemia cells was evaluated. The assay is classed as functional. The following applies: Mus musculus, read-out: ID50 (the source's name). The method in brief:
as §1

Assay [9] concerns Vero. In words: Toxicity level was reported; None. The following applies: Chlorocebus sabaeus. Type of assay: functional, cell-based.
The subject of assay [10] is L1210. Nature of the assay: In vitro inhibitory dose against L1210 leukemia cells was evaluated; Inactive at 10e-4 concentration. The settings on record: Mus musculus. Type of assay: functional, cell-based. The method in brief:
as §1

Assay [11] deals with P388. In words: In vitro inhibitory dose against P388 cells was evaluated; Inactive at 10e-4 concentration. Type of assay: functional, cell-based. The following applies: Mus musculus. The method in brief: as §1
Assay [12] concerns P388. Nature of the assay: Percent inhibition against P388 cell growth at concentration 10e-4 was reported; Inative at 10^-4M. Type of assay: functional, cell-based. The settings on record: Mus musculus. A digest of the protocol: as §1
In assay [13] the test system is L1210. In words: Percent inhibition against L1210 cell growth at concentration 10e-4 was reported. The assay is classed as functional, Mus musculus. A digest of the protocol:
as §1

The test system of assay [14] is P388. Nature of the assay: Percent inhibition against P388 cell growth at concentration 10e-4 was reported. Type of assay: functional, Mus musculus. The method in brief: (§2)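 L1210 murine leukemia or P388 lymphoid neoplasm cells in RPMI 1640 with 10% fetal bovine serum and 20 mM Hepes, adjusted to 1 × 10⁵ cells/mL. Compounds dissolved in medium, filter-sterilized, tested in duplicate at log concentrations 1×10⁻⁷ to 1×10⁻⁴ M. After 48 h at 37 °C, Coulter cell counts; growth as percent of untreated control; ID₅₀ is the concentration giving 50% growth inhibition.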

Assay [15] concerns L1210. Nature of the assay: Percent inhibition against L1210 cell growth at concentration 10e-4 was reported. The assay is classed as functional, Mus musculus. The method in brief: as §2
Assay [16] has as its system P388. Nature of the assay: In vitro inhibitory dose against P388 cells was evaluated; Inactive at 10^-4M. The assay is classed as functional, cell-based. The settings on record: Mus musculus. The method in brief:
as §2

The subject of assay [17] is L1210. Nature of the assay: In vitro inhibitory dose against L1210 leukemia cells was evaluated; Inactive at 10^-4M. Type of assay: functional, cell-based. The following applies: Mus musculus. The method in brief: as §2

Active and inactive are the calls of the source. No cut-off for these calls is given here. Some results are limits rather than exact numbers.

As usually defined, the Inhibition is how much of the control response was suppressed. The low end stands for a weak effect, the high end for a strong effect.

As to `CSc1nc(O)c2c(C(N)=O)[nH]nc2n1`, the EC50 was 85 µM with Vero [1], greater than 500 µM with Vero [2], greater than 500 µM in the assay on Vero [4] and 330 µM in the assay with Vero [5]. Further, the Toxic level in the assay on Vero [3] was greater than 0.5 mM.

Turning to `NC(=O)c1c[se]c([C@@H]2O[C@H](CO)[C@@H](O)[C@H]2O)n1`, the EC50 is 14 µM in the assay with Vero [1], 3.2 µM in the assay with Vero [2], 3.2 µM with Vero [4] and 9.8 µM with Vero [5]. For the same compound, the Toxic level result with Vero [6] was “inactive”.

Turning to `N#Cc1nn(C2O[C@H](CO)[C@@H](O)[C@H]2O)c2nc(N)[nH]c(=O)c12` (some centres undefined), the EC50 in the assay with Vero [1] was 100 µM; with Vero [2], 54 µM; in the assay with Vero [4] it was 220 µM; in the assay with Vero [5], 140 µM. Moreover, the IC50 with P388 [7] was determined as 21 µM; in the assay on L1210 [8], 22 µM. In addition, the Toxic level result in the assay with Vero [9] is listed as “None”.

For the compound `NC(=O)c1[nH]nc2nc(S)nc(O)c12`, the results for the EC50 in the assay with Vero [1], in the assay on Vero [2] and in the assay with Vero [4] were 180 µM, greater than 500 µM and 390 µM, respectively. In addition, in the assay with Vero [9], the Toxic level result is “None”.

For `Oc1[nH]c(Br)nc2nnc(Br)c1-2`, the EC50 with Vero [1] was greater than 500 µM; in the assay with Vero [2], greater than 5000 µM; with Vero [4] it was greater than 5000 µM; in the assay with Vero [5], 240 µM. Further, the Toxic level with Vero [3] is greater than 0.05 mM.

With `Nc1nc2c(cnn2C2O[C@H](CO)[C@@H](O)[C@H]2O)c(=O)[nH]1` (some centres undefined), the ID50 result with L1210 [10] and with P388 [11] was “inactive” in each case. The EC50 is 1600 µM with Vero [1], greater than 5000 µM in the assay with Vero [4] and 1000 µM with Vero [5]. Moreover, the Toxic level result in the assay with Vero [6] is “inactive”.

Turning to `NC(=S)c1nn(C2O[C@H](CO)[C@@H](O)[C@H]2O)c2nc(N)[nH]c(=O)c12` (some centres undefined), in the assay with P388 [12], the ID50 result is “inactive”. The results for the EC50 in the assay with Vero [1], in the assay with Vero [2] and with Vero [4] were greater than 5000 µM, 65 µM and 590 µM, respectively. The same compound came in with an Inhibition with L1210 [13] of 43%. Moreover, in the assay on Vero [9], the Toxic level entry is listed as “None”.

`COc1nc2c(c(Br)nn2C2O[C@H](CO)[C@@H](O)[C@H]2O)c(=O)[nH]1` (some centres undefined): the EC50 in the assay on Vero [1] was 1600 µM; in the assay with Vero [2], greater than 2500 µM; in the assay on Vero [4] it was greater than 2500 µM; with Vero [5], 3500 µM. Besides, the Toxic level in the assay with Vero [3] was 2.5 mM.

With `NC(=O)c1nn(C2O[C@H](CO)[C@@H](O)[C@H]2O)c2nc(N)[nH]c(=O)c12` (some centres undefined), the Inhibition is 22% in the assay on P388 [14] and 30% with L1210 [15]. The EC50 in the assay on Vero [1], with Vero [2], in the assay on Vero [4] and in the assay on Vero [5] was greater than 500 µM each time. Moreover, the Toxic level entry in the assay on Vero [9] is “None”.

Turning to `NC(=O)c1ncn([C@@H]2O[C@H](CO)[C@@H](O)[C@H]2O)n1` [RIBAVIRIN], the EC50 was 190 µM with Vero [1], 33 µM with Vero [2], 160 µM in the assay on Vero [4] and 85 µM in the assay with Vero [5]. For the same compound, the Toxic level result in the assay with Vero [6] was “Non-toxic”.

As to `Nc1nc2c(c(Br)nn2C2O[C@H](CO)[C@@H](O)[C@H]2O)c(=O)[nH]1` (some centres undefined), the EC50 in the assay with Vero [1] is 180 µM; with Vero [2] it was 20 µM; in the assay on Vero [4] it was greater than 5000 µM; with Vero [5], 76 µM. The IC50 in the assay with P388 [7] and in the assay on L1210 [8] was 36 µM throughout. In the assay with Vero [3], the Toxic level is 1.6 mM.

Regarding `Oc1[nH]c(Br)nc2nncc1-2`, the EC50 with Vero [1] is 1600 µM; in the assay on Vero [2] it was greater than 5000 µM; in the assay on Vero [4], greater than 5000 µM; in the assay with Vero [5] it was 430 µM. The Toxic level in the assay with Vero [3] was found to be 1.6 mM.

On to `C[S+]([O-])c1nc(O)c2c(Br)[nH]nc2n1` (centres undefined), for which the EC50 in the assay on Vero [1] was 1200 µM; with Vero [2] it was greater than 5000 µM; in the assay on Vero [4], greater than 5000 µM; in the assay with Vero [5] it was 260 µM. In addition, the Toxic level in the assay on Vero [3] is greater than 0.5 mM.

Turning to `Nc1nc2c(c(C(=O)O)nn2C2O[C@H](CO)[C@@H](O)[C@H]2O)c(=O)[nH]1` (some centres undefined), the ID50 result with P388 [16] and in the assay on L1210 [17] was “inactive” each time. The EC50 in the assay with Vero [1], with Vero [2], in the assay with Vero [4] and in the assay on Vero [5] was greater than 5000 µM each time. For the same compound, the Toxic level result in the assay with Vero [9] was “None”.

The record behind these values is ChEMBL document CHEMBL1123095, “Synthesis and biological activity of 6-azacadeguomycin and certain 3,4,6-trisubstituted pyrazolo[3,4-d]pyrimidine ribonucleosides” (1985).
